Experiments:
Aurora kinase B [1] = target: T1, Aurora kinase B (Homo sapiens, UniProt Q96GD4); experiment: Inhibition of Aurora kinase B-mediated histone H3 Ser10 phosphorylation in human HCT116 cells after 2 hrs by sandwich ELISA; assay type: cell-based, HCT-116
Outline: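 HCT-116 cells seeded 4 × 10⁴/well, 4-6 h at 37 °C, then arrested overnight (16-18 h) with nocodazole at 66 ng/mL final. Treated 2 h with nine-point 3-fold dilutions in DMSO; lysed with phosphatase inhibitor, phospho-H3 (Ser10) sandwich ELISA read at 450 nm. IC50 = 50% inhibition of phosphorylation; duplicate runs averaged.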

Aurora kinase B [2] = target: T1, Aurora kinase B; experiment: Binding affinity to Aurora kinase B catalytic domain by competition binding assay
HCT-116 = experiment: Antiproliferative activity against human HCT116 cells after 72 hrs by BrdU-based ELISA; assay type: functional, cell-based; conditions: HCT-116, 72 h
Outline: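 HCT-116 cells in McCoy's 5A with 10% FBS and pen/strep, seeded 800 cells/well, left overnight at 37 °C, 5% CO2. Nine-point 3-fold serial dilutions in DMSO added for 72 h; BrdU colorimetric ELISA read at 450 and 690 nm. IC50 is the concentration halving proliferation; duplicate runs averaged.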

Aurora kinase A = target: T2, Aurora kinase A (Homo sapiens, UniProt O14965); experiment: Binding affinity to Aurora kinase A catalytic domain by competition binding assay
T2 sequence (O14965 whole entry): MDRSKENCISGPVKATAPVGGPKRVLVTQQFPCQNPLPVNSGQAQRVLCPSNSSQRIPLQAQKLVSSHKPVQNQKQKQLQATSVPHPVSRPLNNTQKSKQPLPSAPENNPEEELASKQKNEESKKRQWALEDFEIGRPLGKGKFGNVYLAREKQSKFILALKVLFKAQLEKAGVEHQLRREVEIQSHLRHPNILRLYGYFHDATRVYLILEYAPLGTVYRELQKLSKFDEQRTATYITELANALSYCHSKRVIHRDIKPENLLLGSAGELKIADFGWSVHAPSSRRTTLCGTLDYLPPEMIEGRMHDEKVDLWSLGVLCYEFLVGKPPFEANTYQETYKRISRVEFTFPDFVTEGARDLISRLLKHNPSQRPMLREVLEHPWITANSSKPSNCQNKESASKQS

T1 sequence (Q96GD4 whole entry): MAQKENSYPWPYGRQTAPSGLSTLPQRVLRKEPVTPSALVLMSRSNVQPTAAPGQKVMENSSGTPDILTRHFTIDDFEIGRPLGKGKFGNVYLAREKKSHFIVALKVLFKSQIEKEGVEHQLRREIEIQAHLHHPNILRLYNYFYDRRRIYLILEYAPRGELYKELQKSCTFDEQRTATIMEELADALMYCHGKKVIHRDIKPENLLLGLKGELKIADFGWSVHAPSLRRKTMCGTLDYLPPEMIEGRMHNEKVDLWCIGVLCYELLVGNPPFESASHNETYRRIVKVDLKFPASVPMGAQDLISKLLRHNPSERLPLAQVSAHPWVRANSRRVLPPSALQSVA

| IC50 (Aurora kinase B [1]) [nM] | Kd (Aurora kinase B [2]) [nM] | IC50 (HCT-116) [nM] | Kd (Aurora kinase A) [nM] | SMILES |
| --- | --- | --- | --- | --- |
| 9.3 | 3.3 | 1.3 | 4.2 | Cc1cc(Nc2nc(Sc3ccc(NC(=O)CN4CC[C@@H](C(=O)NC5CCC5)C4)cc3)nn3cccc23)n[nH]1 |
| 103 | 6.6 | 74 | 10.5 | Cc1cc(Nc2nc(Sc3ccc(NC(=O)CN4CC[C@@H](O)C4)cc3)nn3cccc23)n[nH]1 |
| 94.5 | 14.2 | 19.3 | 25.2 | Cc1cc(Nc2nc(Sc3ccc(NC(=O)CN4CC[C@@H](SC(C)(C)C)C4)cc3)nn3cccc23)n[nH]1 |
| 9 | 2.4 | 2.9 | 8.8 | Cc1cc(Nc2nc(Sc3ccc(NC(=O)CN4CCC(C(=O)N5CCCC5)C4)cc3)nn3cccc23)n[nH]1 (racemic) |
| 169 | 2.9 | 29.8 | 12.5 | Cc1cc(Nc2nc(Sc3ccc(NC(=O)CN4CC[C@@H](OCCN5CCN(C)CC5)C4)cc3)nn3cccc23)n[nH]1 |
| 27.1 | 3.7 | 10.8 | 5.1 | Cc1cc(Nc2nc(Sc3ccc(NC(=O)CN4CC[C@@H](OCCCN5CCOCC5)C4)cc3)nn3cccc23)n[nH]1 |
| 37.6 | 1.9 | 16.7 | 10.1 | Cc1cc(Nc2nc(Sc3ccc(NC(=O)CN4CC[C@H](C(=O)N5CCCC5)C4)cc3)nn3cccc23)n[nH]1 |
| 293 | 3.7 | 105 | 4 | Cc1cc(Nc2nc(Sc3ccc(NC(=O)CN4CC[C@@H](C(=O)N5CCC(O)CC5)C4)cc3)nn3cccc23)n[nH]1 |
| 10 | 2.9 | 3.2 | 6.4 | Cc1cc(Nc2nc(Sc3ccc(NC(=O)CN4CC[C@@H](C(=O)N5CCCCC5)C4)cc3)nn3cccc23)n[nH]1 |
| 63.2 | 2.9 | 19 | 6.3 | Cc1cc(Nc2nc(Sc3ccc(NC(=O)CN4CC[C@@H](C(=O)NCCN5CCOCC5)C4)cc3)nn3cccc23)n[nH]1 |
| 114 | 5.7 | 46.5 | 13.1 | Cc1cc(Nc2nc(Sc3ccc(NC(=O)CN4CC[C@@H](NC(=O)C(C)C)C4)cc3)nn3cccc23)n[nH]1 |
| 28.6 | 4.3 | 9.2 | 4 | Cc1cc(Nc2nc(Sc3ccc(NC(=O)CN4CC[C@@H](S(=O)(=O)C(C)(C)C)C4)cc3)nn3cccc23)n[nH]1 |
| 42.2 | 6.9 | 3.8 | 19.5 | Cc1cc(Nc2nc(Sc3ccc(NC(=O)CN4CC[C@@H](C(=O)Nc5ccc(F)cc5)C4)cc3)nn3cccc23)n[nH]1 |
| 13 | 1.7 | 5 | 4.5 | Cc1cc(Nc2nc(Sc3ccc(NC(=O)CN4CC[C@@H](OCCO)C4)cc3)nn3cccc23)n[nH]1 |
| 6.3 | 2.5 | 2.2 | 6.3 | Cc1cc(Nc2nc(Sc3ccc(NC(=O)CN4CC[C@@H](C(=O)N5CCCC5)C4)cc3)nn3cccc23)n[nH]1 |
| 14.6 | 2.6 | 3.9 | 4 | Cc1cc(Nc2nc(Sc3ccc(NC(=O)CN4CC[C@@H](C(=O)N5CCOCC5)C4)cc3)nn3cccc23)n[nH]1 |
| 43.4 | 6.6 | 17.8 | 11 | Cc1cc(Nc2nc(Sc3ccc(NC(=O)CN4CC[C@@H](OCCN5CCOCC5)C4)cc3)nn3cccc23)n[nH]1 |
| 8.9 | 3.6 | 2.6 | 25 | Cc1cc(Nc2nc(Sc3ccc(NC(=O)CN4CC[C@@H](OC(C)(C)C)C4)cc3)nn3cccc23)n[nH]1 |
| 362 | 3.2 | 270 | 12.3 | Cc1cc(Nc2nc(Sc3ccc(NC(=O)CN4CC[C@@H](NS(C)(=O)=O)C4)cc3)nn3cccc23)n[nH]1 |

Source: ChEMBL document CHEMBL2163334, “Discovery of highly potent and selective pan-Aurora kinase inhibitors with enhanced in vivo antitumor therapeutic index” (J Med Chem, 2012)
